pKi: −log10 of the molar value. The source made the active and inactive calls.

Data set [1] addresses T1, Muscarinic acetylcholine receptor M4 (Homo sapiens) (UniProt P08173).
T1 sequence (whole entry): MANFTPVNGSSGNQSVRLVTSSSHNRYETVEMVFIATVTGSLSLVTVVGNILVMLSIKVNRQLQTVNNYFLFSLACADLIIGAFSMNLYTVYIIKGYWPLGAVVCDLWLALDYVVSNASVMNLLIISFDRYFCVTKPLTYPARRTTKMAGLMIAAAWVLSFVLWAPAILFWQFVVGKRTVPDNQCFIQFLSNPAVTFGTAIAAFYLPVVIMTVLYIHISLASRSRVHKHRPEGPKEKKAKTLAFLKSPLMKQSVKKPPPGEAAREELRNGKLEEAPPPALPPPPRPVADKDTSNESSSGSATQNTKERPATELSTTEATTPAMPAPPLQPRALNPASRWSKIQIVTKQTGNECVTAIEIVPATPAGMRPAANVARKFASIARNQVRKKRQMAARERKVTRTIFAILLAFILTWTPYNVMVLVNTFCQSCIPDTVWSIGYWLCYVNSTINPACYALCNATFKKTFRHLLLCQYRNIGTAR
As to the kind of experiment: Displacement of [3H]-4-DAMP from muscarinic M4 receptor (unknown origin) at 1 uM after 60 mins. For orientation: In a radioligand displacement assay an active substance lowers the binding of a labelled ligand.

A further data set is filed under the species Homo sapiens. As to the kind of experiment: Displacement of [3H]CGP54626 from GABAB receptor (unknown origin) at 1 uM after 120 mins.
The target of data set [2] is Cannabinoid receptor 2 (Homo sapiens) (UniProt P34972). Nature of the data set: Displacement of [3H]WIN55212-2 from CB2 receptor (unknown origin) at 1 uM after 120 mins.
Chain of Cannabinoid receptor 2 (Homo sapiens) (P34972 whole entry): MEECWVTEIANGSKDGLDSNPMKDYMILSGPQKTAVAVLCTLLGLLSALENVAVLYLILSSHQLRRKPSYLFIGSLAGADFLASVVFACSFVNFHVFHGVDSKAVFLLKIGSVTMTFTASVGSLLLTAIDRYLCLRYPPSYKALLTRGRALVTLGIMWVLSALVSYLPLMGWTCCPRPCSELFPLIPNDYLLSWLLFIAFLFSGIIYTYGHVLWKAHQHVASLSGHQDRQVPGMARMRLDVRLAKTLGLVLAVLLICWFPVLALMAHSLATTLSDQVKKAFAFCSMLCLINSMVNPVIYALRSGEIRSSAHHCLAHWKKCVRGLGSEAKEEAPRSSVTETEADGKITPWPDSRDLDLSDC
In data set [3] the target is Cannabinoid receptor 1 (Homo sapiens) (UniProt P21554). As to the kind of experiment: Displacement of [3H]CP 55940 from CB1 receptor (unknown origin) at 1 uM after 120 mins.
Chain of Cannabinoid receptor 1 (Homo sapiens) (P21554 whole entry): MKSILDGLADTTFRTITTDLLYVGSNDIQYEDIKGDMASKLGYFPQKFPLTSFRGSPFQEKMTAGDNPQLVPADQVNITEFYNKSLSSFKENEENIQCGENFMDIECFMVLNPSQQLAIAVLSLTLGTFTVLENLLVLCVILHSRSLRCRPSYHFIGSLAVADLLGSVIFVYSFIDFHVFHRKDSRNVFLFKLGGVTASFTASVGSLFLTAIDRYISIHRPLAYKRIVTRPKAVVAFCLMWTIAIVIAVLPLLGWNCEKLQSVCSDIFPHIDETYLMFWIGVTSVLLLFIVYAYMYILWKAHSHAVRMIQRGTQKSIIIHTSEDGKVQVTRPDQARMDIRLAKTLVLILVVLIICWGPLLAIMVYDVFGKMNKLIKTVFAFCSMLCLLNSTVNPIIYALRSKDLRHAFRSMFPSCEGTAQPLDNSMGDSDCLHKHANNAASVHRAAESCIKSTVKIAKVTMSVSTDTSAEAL
Data set [4] concerns the target Adrenergic receptor alpha-2 (Homo sapiens) (UniProt P08913+P18825+P18089). Nature of the data set: Displacement of [3H]RX 821002 from alpha2-adrenergic receptor (unknown origin) at 1 uM after 60 mins.
Data set [5] has as its system Mus musculus. As to the kind of experiment: Toxicity in CD-1 mouse at 3 mg/kg, ip and 30 mg/kg, po. It is filed as organism-based. To be noted: in vivo.
The test system of data set [6] is Mus musculus. As to the kind of experiment: Antinociceptive activity in CD-1 mouse assessed as reduction of formalin-induced paw licking activity at 30 mg/kg, po administered 30 mins prior to formalin-challenge measured after 15 to 30 mins. Further details: dose 30 mg/kg. The class given is functional, organism-based.
The subject of data set [7] is Mus musculus. Nature of the data set: Antinociceptive activity in CD-1 mouse assessed as reduction of formalin-induced paw licking activity at 30 mg/kg, po administered 30 mins prior to formalin-challenge measured after 5 mins. The class given is functional, organism-based. Further details: dose 30 mg/kg.
The subject of data set [8] is Mus musculus. As to the kind of experiment: Antinociceptive activity in CD-1 mouse assessed as reduction of formalin-induced paw licking activity at 3 mg/kg, ip administered 15 mins prior to formalin-challenge measured after 5 mins in presence of 5-HT1A receptor antagonist WAY-100635. The class given is functional, organism-based. Further details: dose 3 mg/kg.
A further data set addresses Albumin (Homo sapiens, UniProt P02768). As to the kind of experiment: Binding affinity to human serum albumin at 5 uM after 12 mins by HPLC-MS analysis relative to control. It is filed as ADME. As to conditions: isolated protein, 0.2 h.
Data set [9] in a line: Half life in mouse liver microsomes at 1 to 5 uM by HPLC-MS analysis. It is filed as ADME, Microsome.
A short description of data set [10]: Intrinsic clearance in human liver microsomes at 1 to 5 uM by HPLC-MS analysis. The class given is ADME, Microsome. To be noted: read-out: CLH. The gist of the method:
(§1)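 Incubation mixtures pre-equilibrated at 37 °C with NADPH and MgCl2, then rat or human liver microsomes added to start the reaction. Aliquots were withdrawn and quenched at several time points, and percent parent remaining was measured by HPLC-MS and plotted against time. t1/2 was taken from the slope of peak area over time and used to calculate CLint.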

Data set [11] in a line: Half life in Sprague-Dawley rat liver microsomes at 1 to 5 uM by HPLC-MS analysis. The class given is ADME, Microsome. The gist of the method:
as §1
A general note: Liver microsomes are vesicles of endoplasmic reticulum, rich in cytochrome P450 enzymes.

The species named for data set [12] is Mus musculus. As to the kind of experiment: Hypothermic activity in Swiss mouse assessed as change in rectal temperature after 60 mins. It is filed as functional. To be noted: 1 h, read-out: MED.
The target in data set [13] is T2, 5-hydroxytryptamine receptor 1A (Rattus norvegicus, UniProt P19327).
T2 sequence (P19327 whole entry): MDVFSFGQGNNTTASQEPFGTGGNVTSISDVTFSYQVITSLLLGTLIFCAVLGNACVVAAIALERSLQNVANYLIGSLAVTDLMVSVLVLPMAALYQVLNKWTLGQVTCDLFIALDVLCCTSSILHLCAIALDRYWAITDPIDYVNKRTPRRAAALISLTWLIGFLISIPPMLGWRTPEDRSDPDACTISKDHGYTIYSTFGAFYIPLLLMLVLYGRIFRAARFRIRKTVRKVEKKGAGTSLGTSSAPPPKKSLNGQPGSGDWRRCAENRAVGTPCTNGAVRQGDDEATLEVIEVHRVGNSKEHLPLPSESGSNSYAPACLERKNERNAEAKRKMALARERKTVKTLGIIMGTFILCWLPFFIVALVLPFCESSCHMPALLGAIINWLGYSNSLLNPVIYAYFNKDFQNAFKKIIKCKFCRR
Nature of the data set: Displacement of [3H]-8-OH-DPAT from 5-HT1A receptor in Sprague-Dawley rat cerebral cortex after 15 mins. The class given is tissue-based.

In data set [14] the target is 5-hydroxytryptamine receptor 7 (Rattus norvegicus, UniProt P32305). As to the kind of experiment: Displacement of [3H]-5-CT from 5-HT7 receptor in Sprague-Dawley rat hypothalamus after 120 mins.
Chain of 5-hydroxytryptamine receptor 7 (P32305 whole entry): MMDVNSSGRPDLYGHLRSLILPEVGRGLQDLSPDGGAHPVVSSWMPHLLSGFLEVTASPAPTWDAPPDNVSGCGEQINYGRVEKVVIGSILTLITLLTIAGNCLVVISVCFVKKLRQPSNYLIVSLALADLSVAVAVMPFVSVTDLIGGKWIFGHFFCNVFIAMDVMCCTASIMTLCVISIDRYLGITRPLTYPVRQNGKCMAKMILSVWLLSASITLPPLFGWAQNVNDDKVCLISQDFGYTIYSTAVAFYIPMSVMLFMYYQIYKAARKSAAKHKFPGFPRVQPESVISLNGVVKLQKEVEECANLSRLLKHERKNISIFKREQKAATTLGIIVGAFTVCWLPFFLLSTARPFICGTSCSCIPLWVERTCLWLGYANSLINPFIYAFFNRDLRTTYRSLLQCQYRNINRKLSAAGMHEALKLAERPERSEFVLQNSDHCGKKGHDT
Data set [15] addresses 5-hydroxytryptamine receptor 4 (Rattus norvegicus, UniProt Q62758). Nature of the data set: Displacement of [3H]GR113808 from 5-HT4 receptor in Sprague-Dawley rat striatum after 30 mins.
Data set [16] deals with T3, 5-hydroxytryptamine receptor 3A (Rattus norvegicus, UniProt P35563).
T3 sequence (P35563 whole entry): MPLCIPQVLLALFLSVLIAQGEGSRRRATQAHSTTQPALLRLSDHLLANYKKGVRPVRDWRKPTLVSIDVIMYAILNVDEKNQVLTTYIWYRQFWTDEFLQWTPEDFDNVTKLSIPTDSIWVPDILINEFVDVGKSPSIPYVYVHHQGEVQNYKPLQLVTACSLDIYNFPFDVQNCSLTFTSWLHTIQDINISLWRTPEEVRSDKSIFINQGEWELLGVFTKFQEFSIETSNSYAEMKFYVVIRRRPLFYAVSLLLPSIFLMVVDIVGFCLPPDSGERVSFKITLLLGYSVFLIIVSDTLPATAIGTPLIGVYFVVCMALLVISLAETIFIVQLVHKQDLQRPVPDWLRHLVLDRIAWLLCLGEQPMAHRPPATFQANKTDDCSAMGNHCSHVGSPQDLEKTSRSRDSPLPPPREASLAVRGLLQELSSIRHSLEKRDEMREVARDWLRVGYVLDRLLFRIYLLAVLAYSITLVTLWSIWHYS
As to the kind of experiment: Displacement of [3H]LY 278584 from 5-HT3 receptor in Sprague-Dawley rat cerebral cortex after 30 mins. The class given is tissue-based.

Chain of Albumin (P02768 whole entry): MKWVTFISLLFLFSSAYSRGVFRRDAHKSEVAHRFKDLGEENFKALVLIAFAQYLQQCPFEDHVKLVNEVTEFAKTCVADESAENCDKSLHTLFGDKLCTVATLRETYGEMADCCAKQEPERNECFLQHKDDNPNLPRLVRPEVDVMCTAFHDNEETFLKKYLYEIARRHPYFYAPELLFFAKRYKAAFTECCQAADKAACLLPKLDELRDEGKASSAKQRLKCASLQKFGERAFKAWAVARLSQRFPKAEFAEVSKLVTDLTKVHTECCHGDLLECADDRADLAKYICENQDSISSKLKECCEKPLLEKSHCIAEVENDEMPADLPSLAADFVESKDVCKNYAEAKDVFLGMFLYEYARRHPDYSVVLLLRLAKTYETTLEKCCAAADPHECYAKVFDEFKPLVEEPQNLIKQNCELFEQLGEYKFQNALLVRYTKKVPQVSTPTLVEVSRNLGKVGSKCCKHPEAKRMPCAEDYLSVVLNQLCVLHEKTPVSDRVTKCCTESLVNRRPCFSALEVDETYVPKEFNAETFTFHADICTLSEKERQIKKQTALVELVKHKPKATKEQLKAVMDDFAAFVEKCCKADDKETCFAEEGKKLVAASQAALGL
Chain of 5-hydroxytryptamine receptor 4 (Q62758 whole entry): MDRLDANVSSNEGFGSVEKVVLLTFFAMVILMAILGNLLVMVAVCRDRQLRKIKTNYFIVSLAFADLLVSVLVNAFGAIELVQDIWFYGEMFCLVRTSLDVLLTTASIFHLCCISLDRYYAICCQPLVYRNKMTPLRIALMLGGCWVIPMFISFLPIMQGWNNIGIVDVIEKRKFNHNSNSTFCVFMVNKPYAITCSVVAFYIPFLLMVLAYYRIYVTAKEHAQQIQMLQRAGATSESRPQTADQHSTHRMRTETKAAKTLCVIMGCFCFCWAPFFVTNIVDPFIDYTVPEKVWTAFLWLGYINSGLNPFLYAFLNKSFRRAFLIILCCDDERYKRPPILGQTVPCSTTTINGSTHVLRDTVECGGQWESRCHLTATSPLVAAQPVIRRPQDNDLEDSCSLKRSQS

One may read the half-life as the time needed for the level to fall by half in the phase considered. For orientation: pKi means the negative decadic logarithm of the Ki, by convention in mol/L. Lower therefore signals a large Ki. As to `CCOc1ccccc1OCCNCCCCN1C(=O)C2CCCN2C1=O.Cl` (stereo not drawn), the inhibition entry (in data set [1]; in the data set filed under Homo sapiens; in [2]; in data set [3]; in data set [4]) was “inactive” throughout. For the same molecule, the results for the Activity entry in the data set on Mus musculus [5] and at Albumin were “Non-toxic” and 25%, respectively. Moreover, the outcome in the data set with Mus musculus [6] and in the data set with Mus musculus [7] was Active. The result with Mus musculus [8] was inactive. The half-life at up to 5 µM in [9] came out at 29.5 min; in [11], 13.1 min. Besides, the CLint scaled at up to 5 µM in data set [10] amounted to 3.5 mL/min/kg. Also, in the data set listed under Mus musculus [12], the minimal effective dose was 0.875 mg/kg. For the same molecule, the negative-log Ki (pKi) was 8.64 in data set [13], 7.77 in [14], < 6.00 in data set [15] and < 6.00 in [16].

The record behind these values is ChEMBL document CHEMBL2429786, “New serotonin 5-HT1A receptor agonists endowed with antinociceptive activity in vivo” (J Med Chem, 2013).
